Results taken from ChEMBL document CHEMBL5329145, “Antileishmanial evaluation of triazole-butenolide conjugates: design, synthesis, in vitro screening, SAR and in silico ADME predictions” (RSC Med Chem, 2023).
pIC50: −log10 of the molar value. The source made the active and inactive calls. No cut-off for these calls is given here.

How the values were obtained:
Leishmania donovani [1] = assay: Antileishmanial activity against Leishmania donovani MHOM/IN/80/Dd8 promastigotes transfected with luciferase reporter gene assessed as inhibition of promastigotes growth incubated for 72 hrs by Steady-Glo reagent based luminescence analysis; assay type: functional, organism-based; conditions: for pIC50: MHOM/IN/80/Dd8, 72 h
Outline: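 Luciferase-transgenic L. donovani promastigotes kept under G418 (20 μg mL⁻¹) in Medium 199 with 10% FCS at 25 ± 1 °C. Late-log cells seeded at 5×10⁵ per well with serial dilutions in DMSO for 72 h, DMSO controls run alongside. Luminescence read with Steady-Glo. % inhibition = (N−n)/N×100 vs untreated. IC50 by probit analysis, mean ± SD of three assays.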

Leishmania donovani [2] = assay: Antileishmanial activity against Leishmania donovani MHOM/IN/80/Dd8 amastigotes infected in mouse J774.A1 cells assessed as inhibition of amastigotes growth incubated for 48 hrs by Steady-Glo reagent based luminescence analysis; assay type: functional, organism-based; conditions: for pIC50: MHOM/IN/80/Dd8, J774.A1, 48 h
Outline: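 J774A cells (2×10⁵ per well, RPMI-1640 with 15% FCS) incubated 24 h at 37 °C in CO2, then infected with stationary-phase luciferase promastigotes (2×10⁶ per well) to give amastigotes. Compound added in fresh medium for 48 h at 37 °C. Medium replaced by PBS, Steady-Glo luminescence read, % inhibition vs untreated. IC50 by probit analysis, mean ± SD of three assays.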

[3] = Cytotoxicity against mouse J774.A1 cells assessed as reduction in cell growth incubated for 48 hrs by MTT assay; assay type: toxicity, cell-based
Outline: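 J774A cells seeded at 0.2 million per well, incubated overnight at 37 °C with 5% CO2, then exposed to compound dilutions in DMSO (DMSO controls) for 48 h. Viability by MTT formazan, OD at 600 nm against blank. CC50 is the concentration giving 50% viability loss vs medium-only cells, from probit analysis. Mean ± SD of three assays.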

[4] = Selectivity index, ratio of CC50 for cytotoxicity against mouse J774.A1 cells to IC50 for antileishmanial activity against Leishmania donovani MHOM/IN/80/Dd8 amastigotes infected in mouse J774.A1 cells; assay type: toxicity, cell-based; conditions: read-out: Ratio CC50/IC50
Outline: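 SI = CC50 in J774A cells (MTT, 48 h) divided by IC50 against intracellular amastigotes (luciferase, 48 h). Both values are means of three independent assays.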

Plasmodium falciparum = assay: Antimalarial activity against Plasmodium falciparum 3D7; assay type: functional, organism-based
Brugia malayi = assay: Antifilarial activity against Brugia malayi assessed as reduction in worm viability by measuring inhibition of MTT reduction at 50 to 100 uM incubated for 24 hrs by MTT assay relative to control; assay type: functional; conditions: dose 50-100 µM
[5] = Stability of compound in simulated physiological fluid assessed as compound remaining at pH 7.4 measured for 120 mins by LC-MS analysis; assay type: physicochemical; conditions: read-out: Stability
Outline: (§1)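 Simulated fluids prepared to USP (SGF pH 1.2, SIF pH 6.8, SPF pH 7.4) and hamster plasma pre-incubated at 37 ± 2 °C for 15 min in a shaking water bath, then spiked with compound. Aliquots taken at intervals up to 120 min, quenched with acetonitrile, vortexed and centrifuged. Remaining analyte quantified by LC-MS/MS.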

[6] = Half life in golden hamster at 50 mg/kg, po measured after 5 mins to 24 hrs by LC-MS/MS analysis; assay type: ADME, organism-based, Mesocricetus auratus; conditions: in vivo, time 5-1440 min
Outline: (§2)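 Golden hamsters fasted before dosing, oral 50 mg kg⁻¹. Retro-orbital blood drawn under anesthesia from 5 min to 24 h, spun at 6000g for 20 min, plasma stored at -80 °C. Protein precipitation with acetonitrile containing carbamazepine IS (3 ng mL⁻¹). LC-MS/MS on C18 column, isocratic 90% acetonitrile, positive mode, transition m/z 375.2/198.3. Parameters from non-compartmental analysis.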

[7] = Stability of compound in simulated gastric fluid assessed as parent compound remaining at pH 1.2 measured for 120 mins by LC-MS/MS analysis; assay type: ADME; conditions: read-out: Stability; outline: as §1
[8] = Clearance in golden hamster at 50 mg/kg, po measured after 5 mins to 24 hrs by LC-MS/MS analysis; assay type: ADME, organism-based, Mesocricetus auratus; conditions: in vivo, time 5-1440 min; outline: as §2
[9] = Volume of distribution in golden hamster at 50 mg/kg, po measured after 5 mins to 24 hrs by LC-MS/MS analysis; assay type: ADME, organism-based, Mesocricetus auratus; conditions: in vivo, time 5-1440 min; outline: as §2
[10] = Cmax in golden hamster at 50 mg/kg, po measured after 5 mins to 24 hrs by LC-MS/MS analysis; assay type: ADME, organism-based, Mesocricetus auratus; set-up: dose 50 mg/kg, time upper 1440 min, time lower 5 min, route po; conditions: in vivo; outline: as §2
[11] = Tmax in golden hamster at 50 mg/kg, po measured after 5 mins to 24 hrs by LC-MS/MS analysis; assay type: ADME, organism-based, Mesocricetus auratus; conditions: in vivo, time 5-1440 min; outline: as §2
[12] = AUC in golden hamster at 50 mg/kg, po measured after 5 mins to 24 hrs by LC-MS/MS analysis; assay type: ADME, organism-based, Mesocricetus auratus; set-up: time lower 5 min, dose 50 mg/kg, time upper 1440 min, route po; conditions: in vivo; outline: as §2
[13] = MRT in golden hamster at 50 mg/kg, po measured after 5 mins to 24 hrs by LC-MS/MS analysis; assay type: ADME, organism-based, Mesocricetus auratus; conditions: in vivo, time 5-1440 min; outline: as §2
[14] = Stability of compound in simulated intestinal fluid assessed as parent compound remaining at pH 6.8 measured for 120 mins by LC-MS/MS analysis; assay type: ADME; conditions: read-out: Stability; outline: as §1
[15] = Stability of compound in golden hamster plasma assessed as compound remaining measured for 120 mins by LC-MS analysis; assay type: ADME, cell-free, Mesocricetus auratus; conditions: read-out: Stability; outline: as §1

SMILES	pIC50 (Leishmania donovani [1])	pIC50 (Leishmania donovani [2])	CC50 at 48 h [3] [µM]	selectivity ratio [4]	also measured
Cc1cc(C)c(-n2cc(CNC3=C(Cl)C(=O)OC3O)nn2)c(C)c1 (stereo not given)	≤ 4.30	≤ 4.70	–	–	–
O=C1OC(O)C(NCc2cn(-c3ccccc3)nn2)=C1Cl (stereo not given)	≤ 4.30	–	–	–	inhibition (Leishmania donovani [2]): inactive
O=C1OC(O)C(NCc2cn(-c3ccc(F)c(Cl)c3)nn2)=C1Cl (stereo not given)	4.45	4.98	78	7.38	–
Cc1ccc(C)c(-n2cc(CNC3=C(Cl)C(=O)OC3O)nn2)c1 (stereo not given)	≤ 4.30	≤ 4.30	–	–	pIC50 (Plasmodium falciparum): 5.34
Cc1ccc(-n2cc(CNC3=C(Cl)C(=O)OC3O)nn2)cc1C (stereo not given)	4.49	5.00	93.5	9.27	inhibition (INH) (Brugia malayi): 52%
O=C1OC(O)C(NCc2cn(-c3ccc(F)c(F)c3)nn2)=C1Cl (stereo not given)	≤ 4.30	5.08	172	20.5	remaining at 2 h [5]: ≥ 70%; half-life [6]: 2.15 h; pIC50 (Plasmodium falciparum): 5.44; remaining at 2 h [7]: ≥ 70%; CL/F [8]: 207 mL/min/kg; Vd [9]: 38.15 L/kg; Cmax [10]: 1110 ng/mL; Tmax [11]: 2 h; AUC [12]: 4500 ng·h/mL; MRT [13]: 3.64 h; remaining at 2 h [14]: ≥ 70%; remaining at 2 h [15]: ≥ 70%
CCCCc1ccc(-n2cc(CNC3=C(Cl)C(=O)OC3O)nn2)cc1 (stereo not given)	≤ 4.30	–	–	–	inhibition (Leishmania donovani [2]): inactive
O=C1OC(O)C(NCc2cn(-c3cccc(C(F)(F)F)c3)nn2)=C1Cl (stereo not given)	4.49	5.07	102	12.1	–
O=C1OC(O)C(NCc2cn(-c3ccc4c(c3)OCO4)nn2)=C1Cl (stereo not given)	≤ 4.30	≤ 4.30	–	–	pIC50 (Plasmodium falciparum): 5.36; inhibition (INH) (Brugia malayi): 52%
COc1ccc(-n2cc(CNC3=C(Cl)C(=O)OC3O)nn2)cc1 (stereo not given)	≤ 4.30	≤ 4.60	–	–	pIC50 (Plasmodium falciparum): 5.31
COc1cc(-n2cc(CNC3=C(Cl)C(=O)OC3O)nn2)cc(OC)c1OC (stereo not given)	≤ 4.00	4.95	84.8	7.5	–
CC(C)(C)c1ccc(-n2cc(CNC3=C(Cl)C(=O)OC3O)nn2)cc1 (stereo not given)	≤ 4.30	≤ 4.60	–	–	pIC50 (Plasmodium falciparum): 5.36
C#CCNC1=C(Cl)C(=O)OC1O (stereo not given)	≤ 4.30	4.95	97.2	8.56	inhibition (INH) (Brugia malayi): 65%
O=C1OC(O)C(NCc2cn(-c3ccc(F)cc3)nn2)=C1Cl (stereo not given)	≤ 4.30	–	–	–	pIC50 (Plasmodium falciparum): 5.35; inhibition (Leishmania donovani [2]): inactive
Cc1ccc(-n2cc(CNC3=C(Cl)C(=O)OC3O)nn2)cc1 (stereo not given)	≤ 4.30	–	–	–	inhibition (Leishmania donovani [2]): inactive
Cc1ccc(-n2cc(CNC3=C(Cl)C(=O)OC3O)nn2)cc1F (stereo not given)	≤ 4.30	≤ 4.70	–	–	inhibition (INH) (Brugia malayi): 66%
O=C1OC(O)C(NCc2cn(-c3ccc(Cl)c(Cl)c3)nn2)=C1Cl (stereo not given)	4.47	5.06	84.2	9.75	inhibition (INH) (Brugia malayi): 52%
O=C1OC(O)C(NCc2cn(-c3ccccc3Oc3ccccc3)nn2)=C1Cl (stereo not given)	≤ 4.30	≤ 4.70	–	–	pIC50 (Plasmodium falciparum): 5.33
O=C1OC(O)C(NCc2cn(-c3ccccc3[N+](=O)[O-])nn2)=C1Cl (stereo not given)	≤ 4.30	≤ 4.60	–	–	–
CCc1ccc(-n2cc(CNC3=C(Cl)C(=O)OC3O)nn2)cc1 (stereo not given)	≤ 4.30	–	–	–	inhibition (Leishmania donovani [2]): inactive
COc1ccc(-n2cc(CNC3=C(Cl)C(=O)OC3O)nn2)cc1OC (stereo not given)	–	–	–	–	inhibition (Leishmania donovani [1]): inactive; inhibition (Leishmania donovani [2]): inactive
CCCCCCCCCCCCCCCCOP(=O)([O-])OCC[N+](C)(C)C [MILTEFOSINE]	–	5.03	52.1	5.53	–
CC(C)c1ccc(-n2cc(CNC3=C(Cl)C(=O)OC3O)nn2)cc1 (stereo not given)	–	≤ 4.30	–	–	inhibition (Leishmania donovani [1]): inactive
O=C1OC(O)C(NCc2cn(-c3ccc(F)c(C(F)(F)F)c3)nn2)=C1Cl (stereo not given)	4.51	5.04	136	15	–
O=C1OC(O)C(NCc2cn(-c3ccc(Cl)cc3)nn2)=C1Cl (stereo not given)	≤ 4.30	≤ 4.30	–	–	–
